Assays:
T47D = assay: Cytotoxicity against human T47D cells assessed as reduction in cell growth measured after 48 hrs by MTT assay; assay type: functional, cell-based
Procedure, shortened: (§1)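 T47-D cells kept in RPMI-1640 with 2 mM L-glutamine, insulin, 4.5 g/L glucose and 10% FBS. MRC-5 cells kept in DMEM with 10% FBS. Cells seeded at 10,000-20,000 per well and preincubated 24 h at 37 °C in 5% CO2. Serial dilutions added, then incubated 48 h. MTT for 2-4 h, formazan dissolved in DMSO, read at 550/650 nm. IC50 is the concentration giving 50% growth inhibition.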

Aromatase = target: T1, Aromatase (Homo sapiens, UniProt P11511); assay: Inhibition of recombinant human aromatase expressed in baculovirus infected insect cells using O-benzyl fluorescein benzyl ester as substrate in presence of NADPH generating system by fluorescence based analysis
T1 sequence (P11511 whole entry): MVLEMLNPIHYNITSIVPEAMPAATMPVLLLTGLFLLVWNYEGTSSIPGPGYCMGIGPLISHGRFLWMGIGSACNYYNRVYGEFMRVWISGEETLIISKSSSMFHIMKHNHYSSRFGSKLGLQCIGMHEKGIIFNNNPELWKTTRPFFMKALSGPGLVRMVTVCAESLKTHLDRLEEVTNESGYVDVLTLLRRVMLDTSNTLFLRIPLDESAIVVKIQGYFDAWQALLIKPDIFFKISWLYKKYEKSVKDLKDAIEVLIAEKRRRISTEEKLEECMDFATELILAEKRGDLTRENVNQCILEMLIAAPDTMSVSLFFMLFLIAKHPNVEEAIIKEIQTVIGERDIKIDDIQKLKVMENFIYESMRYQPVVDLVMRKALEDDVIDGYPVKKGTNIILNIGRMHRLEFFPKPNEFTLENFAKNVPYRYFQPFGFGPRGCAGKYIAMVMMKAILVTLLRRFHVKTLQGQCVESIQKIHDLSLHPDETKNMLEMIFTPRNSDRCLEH

MRC5 = assay: Cytotoxicity against human MRC5 cells assessed as reduction in cell growth measured after 48 hrs by MTT assay; assay type: cell-based; conditions: MRC5, 48 h; procedure, shortened: as §1
Homo sapiens = species: Homo sapiens; assay: Selectivity index, ratio of IC50 for human MRC5 cells by MTT assay to IC50 for human recombinant aromatase expressed in baculovirus infected insect cells
[1] = Homo sapiens, T47D, 48 h, read-out: IC50

Compound	IC50 (Aromatase) [µM]	IC50 (T47D; [1])	IC50 (MRC5)	Ratio IC50 (Homo sapiens)	IC50 (T47D; t47d)
COc1ccc(S(=O)(=O)Nc2cccc(NS(=O)(=O)c3ccc(OC)cc3)c2)cc1	0.53	> 50 µg/mL	> 50 µg/mL	> 210	–
O=[N+]([O-])c1ccc(NC(=S)NCc2cccc(CNC(=S)Nc3ccc([N+](=O)[O-])cc3)c2)cc1	0.8	–	–	–	–
Cc1cc(C)c(C)c(S(=O)(=O)NCc2cccc(CNS(=O)(=O)c3c(C)c(C)cc(C)c3C)c2)c1C	3.2	30.9 µM	80.9 µM	25.3	–
O=[N+]([O-])c1ccccc1S(=O)(=O)NCc1cccc(CNS(=O)(=O)c2ccccc2[N+](=O)[O-])c1	3.67	75.4 µM	> 50 µg/mL	> 26.9	–
S=C(NCc1cccc(CNC(=S)Nc2ccc(Cl)cc2)c1)Nc1ccc(Cl)cc1	5.5	–	–	–	–
COc1cccc2c1C(=O)c1c(O)c3c(c(O)c1C2=O)C[C@@](O)(C(=O)CO)C[C@@H]3O[C@H]1C[C@H](N)[C@H](O)[C@H](C)O1 [DOXORUBICIN]	–	0.88 µM	2.19 µM	–	–
Cc1cc(C)c(C)c(S(=O)(=O)NCc2ccc(CNS(=O)(=O)c3c(C)c(C)cc(C)c3C)cc2)c1C	> 12.5	> 50 µg/mL	16.3 µM	–	–
N#Cc1ccc(S(=O)(=O)NCc2ccc(CNS(=O)(=O)c3ccc(C#N)cc3)cc2)cc1	0.66	> 50 µg/mL	92.8 µM	141	–
O=S(=O)(NCc1cccc(CNS(=O)(=O)c2ccc3ccccc3c2)c1)c1ccc2ccccc2c1	0.21	> 50 µg/mL	> 50 µg/mL	> 461	–
O=[N+]([O-])c1cccc(S(=O)(=O)NCc2cccc(CNS(=O)(=O)c3cccc([N+](=O)[O-])c3)c2)c1	2.75	> 50 µg/mL	> 50 µg/mL	> 35.9	–

The next lines start with results.

IC50 (Aromatase) [µM]	Compound	IC50 (T47D; [1])	IC50 (MRC5)	Ratio IC50 (Homo sapiens)	IC50 (T47D; t47d)
0.28	CC(=O)c1ccc(S(=O)(=O)NCc2cccc(CNS(=O)(=O)c3ccc(C(C)=O)cc3)c2)cc1	> 50 µg/mL	> 50 µg/mL	> 357	–
2.19	O=S(=O)(NCc1cccc(CNS(=O)(=O)c2ccc(F)cc2)c1)c1ccc(F)cc1	–	> 50 µg/mL	> 50.5	Nd(Insoluble)
0.05	O=S(=O)(NCc1cccc(CNS(=O)(=O)c2ccc(Cl)cc2)c1)c1ccc(Cl)cc1	37.5 µM	68.5 µM	1370	–
0.16	N#Cc1ccc(S(=O)(=O)NCc2cccc(CNS(=O)(=O)c3ccc(C#N)cc3)c2)cc1	69.3 µM	> 50 µg/mL	> 670	–
0.13	Cc1ccc(S(=O)(=O)NCc2cccc(CNS(=O)(=O)c3ccc(C)cc3)c2)cc1	43.9 µM	> 50 µg/mL	> 865	–
0.37	O=[N+]([O-])c1ccc(S(=O)(=O)NCc2cccc(CNS(=O)(=O)c3ccc([N+](=O)[O-])cc3)c2)cc1	39.3 µM	> 50 µg/mL	> 267	–
11.6	COc1ccc(S(=O)(=O)NCc2cccc(CNS(=O)(=O)c3ccc(OC)cc3)c2)cc1	75.3 µM	> 50 µg/mL	> 9.04	–
0.78	O=S(=O)(Nc1cccc(NS(=O)(=O)c2ccc(Cl)cc2)c1)c1ccc(Cl)cc1	87.2 µM	63.1 µM	80.9	–
0.06	O=S(=O)(NCc1cccc(CNS(=O)(=O)c2ccc(Br)cc2)c1)c1ccc(Br)cc1	–	> 50 µg/mL	> 1450	Nd(Insoluble)
3.3	Nc1cccc(S(=O)(=O)NCc2cccc(CNS(=O)(=O)c3cccc(N)c3)c2)c1	90.6 µM	> 50 µg/mL	> 33.9	–
0.43	O=S(=O)(NCc1cccc(CNS(=O)(=O)c2ccc(C(F)(F)F)cc2)c1)c1ccc(C(F)(F)F)cc1	75.4 µM	74.6 µM	173	–

Reference: ChEMBL document CHEMBL4359882, “Synthesis, molecular docking, and QSAR study of bis-sulfonamide derivatives as potential aromatase inhibitors” (Bioorg Med Chem, 2019)
